Experimental data published in PMC9290582 (British Journal of Clinical Pharmacology, 2021).

How the values were obtained:
[1] = Population pharmacokinetic analysis; type: in vivo, human; details: for CL/F, apparent clearance / Vp/F, apparent peripheral volume of distribution: parent; for Covariate effect ECOG 2—CL/F / Covariate effect Healthy subject—CL/F / Covariate effect Healthy subject—Vp/F / Covariate effect PPI—F1 (relative bioavailability): relative change (1 + estimate)
How it was run: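 Model: 2-compartment, 5-transit absorption chain, first-order absorption and elimination. Metabolite formation was CL/F × fraction metabolized, fixed at 0.4. BSV and BOV were exponential; residual error was additive on log scale. Precision was checked by bootstrap.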

[2] = Model-predicted steady-state exposure and covariate effects; type: in vivo, human; details: for Reduction of AUC24h,ss by coadministration of PPIs: population PK study; for Exposure lower with concomitant PPI use: relative to a reference patient
How it was run: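 Exposure simulated stochastically from the final population PK model at 100 mg BID. AUC24h,ss and Cmax,ss were reported as model-predicted medians (90% prediction interval) relative to a reference patient: B-cell malignancy, ECOG PS 0 or 1, no concomitant PPI. A covariate effect was deemed not relevant if its change and 95% CI fell within 0.8–1.25.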

[3] = system: Bruton tyrosine kinase (BTK); details: cited from earlier work
[4] = cited from earlier work
[5] = cited from earlier work; remark: listed apart in the source
[6] = high-calorie meal vs. fasting conditions; cited from earlier work
[7] = healthy subjects; ref data on file; cited from earlier work
[8] = bootstrap 50th [2.5th, 97.5th percentile]
[9] = final model fixed effect, estimate (%RSE)
[10] = final model, bootstrap 50th [2.5th, 97.5th percentile]
[11] = relative to a reference cancer population

## CC#CC(=O)NCCCC(=O)c1nc(-c2ccc(C(=O)Nc3ccccn3)cc2)c2c(N)nccn12 [ACP‐5862]
[1]; [8]
  BSV CLM/F: 13.1 [9.22, 20.2] CV%
  BSV QM/F: 40 [23.8, 59.2] CV%
  BSV VcM/F: 53.3 [36.9, 71.1] CV%
  BSV VpM/F: 21.2 [15.3, 41.2] CV%
[1]; estimate (%RSE)
  BSV CLM/F: 11.8 (21.1) CV%
  BSV QM/F: 40.7 (14.4) CV%
  BSV VcM/F: 47.2 (12.1) CV%
  BSV VpM/F: 19.2 (30.5) CV%
[1]; [9]
  CLM/F, apparent clearance metabolite: 21.8 (1.98) L/h
  VcM/F, apparent central volume of distribution metabolite: 22.7 (6.66) L
  VpM/F, apparent peripheral volume of distribution metabolite: 89.2 (4.58) L
[1]; [10]
  CLM/F, apparent clearance metabolite: 21.6 [20.2, 22.6] L/h
  VcM/F, apparent central volume of distribution metabolite: 22.7 [19.5, 25.8] L
  VpM/F, apparent peripheral volume of distribution metabolite: 88.1 [77.6, 97] L
[2]
  Reduction of AUC24h,ss by coadministration of PPIs: 36%
  Exposure lower with concomitant PPI use: 36%
[3]
  Potency for BTK inhibition relative to acalabrutinib: approximately half as potent as acalabrutinib
[4]
  Mean exposure relative to that of acalabrutinib: approximately 2 fold

## CC#CC(=O)N1CCC[C@H]1c1nc(-c2ccc(C(=O)Nc3ccccn3)cc2)c2c(N)nccn12 [acalabrutinib]
[1]; [8]
  BOV F1 (between-occasion variability, relative bioavailability): 55.3 [50.4, 61.1] CV%
  BOV MTT (between-occasion variability): 119 [104, 137] CV%
  BSV CL/F (between-subject variability): 24.1 [20.4, 28] CV%
  BSV Vc/F: 284 [225, 367] CV%
  BSV Vp/F: 33.9 [25, 42.4] CV%
  Covariate effect ECOG 2—CL/F: −0.158 [−0.274, −0.032]
  Covariate effect Healthy subject—CL/F: 0.467 [0.367, 0.569]
  Covariate effect Healthy subject—Vp/F: −0.554 [−0.6, −0.496]
  Covariate effect PPI—F1 (relative bioavailability): −0.368 [−0.49, −0.228]
[1]; estimate (%RSE)
  BOV F1 (between-occasion variability, relative bioavailability): 56.1 (1.80) CV%
  BOV MTT (between-occasion variability): 118 (2.39) CV%
  BSV CL/F (between-subject variability): 23.8 (5.86) CV%
  BSV Vc/F: 270 (6.51) CV%
  BSV Vp/F: 33.7 (6.96) CV%
  Covariate effect ECOG 2—CL/F: −0.171 (36.2)
  Covariate effect Healthy subject—CL/F: 0.467 (19.3)
  Covariate effect Healthy subject—Vp/F: −0.556 (5.59)
  Covariate effect PPI—F1 (relative bioavailability): −0.358 (7.01)
[1]; [9]
  Ka, first-order absorption rate constant: 1.48 (2.63) h^−1
  MTT, mean transit time: 0.459 (4.16) h
  CL/F, apparent clearance: 134 (1.97) L/h
  Vp/F, apparent peripheral volume of distribution: 110 (3.45) L
[1]; [10]
  Ka, first-order absorption rate constant: 1.48 [1.41, 1.55] h^−1
  MTT, mean transit time: 0.460 [0.426, 0.492] h
  CL/F, apparent clearance: 132 [126, 139] L/h
  Vp/F, apparent peripheral volume of distribution: 108 [97.6, 120] L
[1]; remaining variability in absorption not related to PPIs
  BOV on MTT: 118%
[5]
  Solubility dependence on pH: decreases with increasing gut pH
[2]
  Reduction of AUC24h,ss by coadministration of PPIs: 36%
  Exposure lower with concomitant PPI use: 36%
[2]; [11]
  AUC24h,ss higher in subjects with ECOG PS ≥ 2: 21%
  AUC24h,ss lower in healthy subjects: 32%
  Cmax,ss higher in subjects with ECOG PS ≥ 2: 14%
  Cmax,ss lower in healthy subjects: 24%
[6]
  Effect of a high-calorie meal on Cmax: delayed and decreased
  Effect of a high-calorie meal on mean AUC: similar
[7]
  Decrease of AUC on coadministration with omeprazole (PPI): 43%
